Like-named read-outs stand apart in the source and are kept apart here.
What was measured:
[1] = test system: DNA synthesis in cell culture; settings: cited from earlier work
hpol ι^26–446 [2] = biological target: T1, hpol ι^26–446 (Homo sapiens, UniProt Q9UNA4); experiment: steady-state single-nucleotide; type: biochemical; settings: for kcat: dCTP insertion
T1 sequence (Q9UNA4 26-446): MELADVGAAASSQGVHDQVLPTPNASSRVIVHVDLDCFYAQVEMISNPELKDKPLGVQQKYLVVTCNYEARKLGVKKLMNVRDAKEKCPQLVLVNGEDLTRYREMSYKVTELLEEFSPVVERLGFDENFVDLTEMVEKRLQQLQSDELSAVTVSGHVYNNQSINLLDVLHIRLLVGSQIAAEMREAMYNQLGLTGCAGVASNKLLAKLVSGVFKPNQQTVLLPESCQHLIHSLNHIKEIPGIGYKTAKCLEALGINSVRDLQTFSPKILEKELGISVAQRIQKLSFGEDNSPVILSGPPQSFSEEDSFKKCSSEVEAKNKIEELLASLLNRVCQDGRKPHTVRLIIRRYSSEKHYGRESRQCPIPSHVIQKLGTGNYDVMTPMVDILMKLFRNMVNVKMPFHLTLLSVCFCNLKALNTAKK
Summary of the method: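 Single dCTP insertion on a FAM-labelled primer-template: 5 nM enzyme, 100 nM DNA. Started with dCTP (10 concentrations, 1–1500 μM) plus 2 mM Mg²⁺. MK886 at 20 nM, 50 nM, 1 μM or 10 μM, or DMSO. Time points quenched with 95% formamide/20 mM EDTA; products resolved on 16% acrylamide/7 M urea gels. Velocities fitted to Michaelis–Menten; kcat and KM taken after enzyme correction.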

hpol ι^26–446 [3] = biological target: T1, hpol ι^26–446; type: binding; settings: for Kd: read-out: Kd,DNA (polymerase binding to primer-template DNA)
Summary of the method: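 Recombinant human polymerase (His/GST-tagged, expressed in E. coli BL21(DE3), tags cleaved) titrated into 2 nM FAM-labelled 13/18-mer primer-template at 25 °C. Buffer: 50 mM HEPES pH 7.5, 10 mM KOAc, 10 mM MgCl₂, 0.1 mM ZnCl₂, 0.1 mM EDTA, 10% DMSO, 0.1 mg/mL BSA. MK886 at 0–250 μM, with DMSO as control. Polarization read at ex 485/em 525 nm. Kd fitted with total DNA held constant.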

[4] = test system: peroxisome proliferator activated receptor alpha (PPARα); settings: FLAP-independent inhibition of PPARα; cited from earlier work

kcat (hpol ι^26–446 [2]; 0.02 μM MK886): 0.0233 ± 0.0017 s⁻¹
Fold decrease in kcat/KM,dNTP (hpol ι^26–446 [2]; 0.02 μM MK886 vs no inhibitor): 1.5
kcat (hpol ι^26–446 [2]; 0.05 μM MK886): 0.02 ± 0.0017 s⁻¹
Fold decrease in kcat/KM,dNTP (hpol ι^26–446 [2]; 0.05 μM MK886 vs no inhibitor): 2.1
kcat (hpol ι^26–446 [2]; 1 μM MK886): 0.0267 ± 0.0017 s⁻¹
Fold decrease in kcat/KM,dNTP (hpol ι^26–446 [2]; 1 μM MK886 vs no inhibitor): 2.1
kcat (hpol ι^26–446 [2]; 10 μM MK886): 0.025 ± 0.0017 s⁻¹
Fold decrease in kcat/KM,dNTP (hpol ι^26–446 [2]; 10 μM MK886 vs no inhibitor): 2.8
mechanism of inhibition of DNA polymerase activity (hpol ι^26–446 [2]; single-nucleotide insertion, kcat and Km,dNTP both altered): mixed-model of inhibition
change in the affinity for DNA relative to the DMSO control (hpol ι^26–446 [3]; 10 μM MK886): no observed change
fold increase in the Kd,DNA (hpol ι^26–446 [3]; MK886 at or above 100 μM): > 2 fold
Kd (hpol ι^26–446 [3]; 100 μM MK886): 18.8 ± 2.7 nM
Kd (hpol ι^26–446 [3]; 150 μM MK886): 16.4 ± 2.1 nM
Kd (hpol ι^26–446 [3]; 250 μM MK886): 38.8 ± 17.1 nM
SMILES: CC(C)c1ccc2c(c1)c(SC(C)(C)C)c(CC(C)(C)C(=O)O)n2Cc1ccc(Cl)cc1 [MK886, 3-[1-(4-chlorobenzyl)-3-t-butyl-thio-5-isoproylindol-2-yl]-2,2-dimethylpropanoic acid]
concentration at which DNA synthesis/replication is inhibited [1]: ≥ 1 µM
concentration at which apoptosis is induced [4]: above 10 μM

Reference: PMC3578163 (Chemical research in toxicology, 2013)
